# In ChEMBL document CHEMBL1144893, “Discovery of a potent and selective protein kinase CK2 inhibitor by high-throughput docking” (J Med Chem, 2003):
# Tests used:
# [1] = molecular target: T1, Casein kinase II (Homo sapiens) (UniProt P67870+P68400+P19784); assay: Inhibition of Casein kinase 2 at 10 uM; assay type: protein-complex assay
# [2] = molecular target: Cyclin-dependent kinase 1 (Homo sapiens) (UniProt P06493); assay: Inhibition of Cyclin dependent kinase 1 at 10 uM
# Procedure, shortened: (§1)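 Run under conditions optimized for each kinase, with ATP near the enzyme's Km: CDK1 7.5 μM, PKA 50 μM.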
# [3] = molecular target: Insulin receptor (Homo sapiens) (UniProt P06213); assay: Inhibition of Insulin receptor at 10 uM
# [4] = molecular target: Vascular endothelial growth factor receptor 2 (Homo sapiens) (UniProt P35968); assay: Inhibition of Kinase insert domain receptor (VEGFR2) at 10 uM
# Sequence of Vascular endothelial growth factor receptor 2 (Homo sapiens) (P35968 whole entry, the tested form may be a part): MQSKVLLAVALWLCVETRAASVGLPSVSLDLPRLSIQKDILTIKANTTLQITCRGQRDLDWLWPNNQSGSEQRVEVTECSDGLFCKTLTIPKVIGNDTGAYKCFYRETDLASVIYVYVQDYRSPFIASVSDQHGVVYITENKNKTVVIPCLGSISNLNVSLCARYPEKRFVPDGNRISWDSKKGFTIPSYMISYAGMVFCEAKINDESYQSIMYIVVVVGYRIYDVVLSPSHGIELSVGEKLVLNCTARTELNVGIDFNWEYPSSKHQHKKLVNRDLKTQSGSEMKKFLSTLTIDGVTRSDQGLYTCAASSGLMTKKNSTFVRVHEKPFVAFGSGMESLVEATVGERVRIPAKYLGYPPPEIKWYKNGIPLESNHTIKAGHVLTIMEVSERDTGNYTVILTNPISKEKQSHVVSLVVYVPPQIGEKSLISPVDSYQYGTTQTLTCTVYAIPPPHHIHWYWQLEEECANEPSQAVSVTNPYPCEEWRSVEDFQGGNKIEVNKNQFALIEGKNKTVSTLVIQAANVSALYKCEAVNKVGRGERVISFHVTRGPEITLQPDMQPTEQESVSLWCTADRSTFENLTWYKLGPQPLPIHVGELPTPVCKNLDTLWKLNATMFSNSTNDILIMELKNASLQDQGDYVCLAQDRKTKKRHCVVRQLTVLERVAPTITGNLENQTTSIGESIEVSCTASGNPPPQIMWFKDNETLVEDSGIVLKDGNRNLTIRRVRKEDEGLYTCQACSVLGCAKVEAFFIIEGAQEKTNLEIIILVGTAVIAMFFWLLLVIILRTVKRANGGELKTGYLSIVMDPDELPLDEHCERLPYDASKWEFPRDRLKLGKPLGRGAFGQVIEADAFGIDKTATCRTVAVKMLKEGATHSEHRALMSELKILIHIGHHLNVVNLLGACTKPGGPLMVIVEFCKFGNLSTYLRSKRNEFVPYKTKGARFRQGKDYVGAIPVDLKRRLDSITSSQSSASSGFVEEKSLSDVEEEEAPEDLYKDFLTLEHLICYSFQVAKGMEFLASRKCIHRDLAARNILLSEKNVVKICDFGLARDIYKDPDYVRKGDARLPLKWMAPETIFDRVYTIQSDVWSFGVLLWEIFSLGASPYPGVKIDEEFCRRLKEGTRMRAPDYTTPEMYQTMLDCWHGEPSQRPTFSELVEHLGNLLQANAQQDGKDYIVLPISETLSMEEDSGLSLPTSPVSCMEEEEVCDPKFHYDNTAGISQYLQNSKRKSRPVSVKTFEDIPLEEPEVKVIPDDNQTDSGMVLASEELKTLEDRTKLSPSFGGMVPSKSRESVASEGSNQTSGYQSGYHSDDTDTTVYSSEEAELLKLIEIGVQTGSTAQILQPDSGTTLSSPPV
# Procedure, shortened: (§2)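 Filter-binding assay with recombinant GST-fused kinase domains expressed in baculovirus and purified over glutathione sepharose. [33P]-ATP was the phosphate donor and polyGluTyr (4:1) the acceptor. ATP was near Km: KDR, Flt-1, FGFR-1, Tek 8.0 μM; PDGFR-β, c-Kit, c-Met 1.0 μM; c-abl 5 μM; Her-1, Her-2 2.0 μM; c-Src 20 μM; IGF-1R 30 μM.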
# [5] = molecular target: 3-phosphoinositide-dependent protein kinase 1 (Homo sapiens) (UniProt O15530); assay: Inhibition of Phosphatidylinositol-trisphosphate-dependent kinase 1 at 10 uM
# [6] = molecular target: Platelet-derived growth factor receptor beta (Homo sapiens) (UniProt P09619); assay: Inhibition of Platelet derived growth factor receptor beta at 10 uM; procedure, shortened: as §2
# [7] = molecular target: cAMP-dependent protein kinase (PKA) (Homo sapiens) (UniProt P22694+P17612+P22612); assay: Inhibition of Protein kinase A at 10 uM; assay type: protein assay; procedure, shortened: as §1
# [8] = molecular target: Serine/threonine-protein kinase AKT (Homo sapiens) (UniProt P31751+Q9Y243+P31749); assay: Inhibition of Protein kinase B at 10 uM; assay type: protein assay
# [9] = molecular target: Epidermal growth factor receptor (Homo sapiens) (UniProt P00533); assay: Inhibition of protein kinase HER-1 at 10 uM; procedure, shortened: as §2
# [10] = molecular target: Receptor tyrosine-protein kinase erbB-2 (Homo sapiens) (UniProt P04626); assay: Inhibition of protein kinase HER-2 at 10 uM; procedure, shortened: as §2
# [11] = molecular target: Mast/stem cell growth factor receptor Kit (Homo sapiens) (UniProt P10721); assay: Inhibition of Protein kinase Kit at 10 uM; procedure, shortened: as §2
# [12] = molecular target: Hepatocyte growth factor receptor (Homo sapiens) (UniProt P08581); assay: Inhibition of Protein kinase Met at 10 uM; procedure, shortened: as §2
# Sequence of Hepatocyte growth factor receptor (Homo sapiens) (P08581 whole entry): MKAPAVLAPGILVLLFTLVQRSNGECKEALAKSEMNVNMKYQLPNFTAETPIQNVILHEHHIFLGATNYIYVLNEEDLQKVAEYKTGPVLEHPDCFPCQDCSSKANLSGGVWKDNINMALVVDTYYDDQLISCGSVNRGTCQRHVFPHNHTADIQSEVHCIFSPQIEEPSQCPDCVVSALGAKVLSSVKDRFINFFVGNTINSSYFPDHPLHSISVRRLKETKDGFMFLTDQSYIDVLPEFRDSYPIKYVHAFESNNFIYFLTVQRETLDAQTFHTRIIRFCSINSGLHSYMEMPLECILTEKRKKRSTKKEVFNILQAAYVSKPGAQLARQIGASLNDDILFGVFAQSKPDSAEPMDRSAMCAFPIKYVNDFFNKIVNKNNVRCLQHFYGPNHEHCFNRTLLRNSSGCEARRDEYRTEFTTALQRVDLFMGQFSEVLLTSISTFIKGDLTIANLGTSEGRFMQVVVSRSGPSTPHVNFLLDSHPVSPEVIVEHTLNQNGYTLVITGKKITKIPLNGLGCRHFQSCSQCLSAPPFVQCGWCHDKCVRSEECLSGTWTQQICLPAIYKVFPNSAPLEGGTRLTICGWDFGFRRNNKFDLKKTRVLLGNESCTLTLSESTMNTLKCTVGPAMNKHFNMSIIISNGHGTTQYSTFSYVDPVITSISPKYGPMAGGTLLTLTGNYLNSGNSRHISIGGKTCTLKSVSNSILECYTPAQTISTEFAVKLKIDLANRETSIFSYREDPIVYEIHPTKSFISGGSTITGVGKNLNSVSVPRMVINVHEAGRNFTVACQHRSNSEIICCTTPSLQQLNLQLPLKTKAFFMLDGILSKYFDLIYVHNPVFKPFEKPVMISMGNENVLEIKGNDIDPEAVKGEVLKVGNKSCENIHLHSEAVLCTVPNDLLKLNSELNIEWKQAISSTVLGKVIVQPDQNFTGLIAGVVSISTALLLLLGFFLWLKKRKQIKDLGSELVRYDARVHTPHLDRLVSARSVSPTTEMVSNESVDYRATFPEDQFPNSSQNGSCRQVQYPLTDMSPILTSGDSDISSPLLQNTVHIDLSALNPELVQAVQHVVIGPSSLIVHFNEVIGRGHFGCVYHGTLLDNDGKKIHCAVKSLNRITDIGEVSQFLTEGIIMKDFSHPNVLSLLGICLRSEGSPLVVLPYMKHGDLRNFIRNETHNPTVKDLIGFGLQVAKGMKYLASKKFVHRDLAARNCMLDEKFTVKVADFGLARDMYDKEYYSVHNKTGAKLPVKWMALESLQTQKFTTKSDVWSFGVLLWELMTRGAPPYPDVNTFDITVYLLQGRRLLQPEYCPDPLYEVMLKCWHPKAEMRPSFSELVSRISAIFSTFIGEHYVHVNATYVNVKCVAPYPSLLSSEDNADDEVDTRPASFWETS
# [13] = molecular target: Vascular endothelial growth factor receptor 1 (Homo sapiens) (UniProt P17948); assay: Inhibition of Protein kinase Flt-1 at 10 uM; procedure, shortened: as §2
# [14] = molecular target: Receptor-type tyrosine-protein kinase FLT3 (Homo sapiens) (UniProt P36888); assay: Inhibition of Protein kinase Flt-3 at 10 uM
# [15] = molecular target: Proto-oncogene tyrosine-protein kinase Src (Homo sapiens) (UniProt P12931); assay: Inhibition of Protein kinase Src at 10 uM; procedure, shortened: as §2
# Sequence of Proto-oncogene tyrosine-protein kinase Src (Homo sapiens) (P12931 2-536 limits assumed): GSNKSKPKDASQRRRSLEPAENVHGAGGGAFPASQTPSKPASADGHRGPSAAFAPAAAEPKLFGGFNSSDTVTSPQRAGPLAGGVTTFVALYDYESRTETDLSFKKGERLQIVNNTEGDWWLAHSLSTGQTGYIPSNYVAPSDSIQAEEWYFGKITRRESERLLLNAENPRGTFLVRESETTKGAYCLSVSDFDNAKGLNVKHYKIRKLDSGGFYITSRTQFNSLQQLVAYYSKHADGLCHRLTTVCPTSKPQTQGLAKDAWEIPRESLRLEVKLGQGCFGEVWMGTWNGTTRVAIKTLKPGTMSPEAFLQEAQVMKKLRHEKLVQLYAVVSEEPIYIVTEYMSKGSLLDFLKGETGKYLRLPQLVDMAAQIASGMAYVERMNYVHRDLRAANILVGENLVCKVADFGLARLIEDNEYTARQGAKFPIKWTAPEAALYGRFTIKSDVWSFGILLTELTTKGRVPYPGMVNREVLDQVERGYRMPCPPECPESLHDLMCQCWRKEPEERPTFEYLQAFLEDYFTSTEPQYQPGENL
# [16] = molecular target: Angiopoietin-1 receptor (Homo sapiens) (UniProt Q02763); assay: Inhibition of Protein kinase TEK at 10 uM; procedure, shortened: as §2
# [17] = molecular target: Fibroblast growth factor receptor 1 (Homo sapiens) (UniProt P11362); assay: Inhibition of Protein kinase fibroblast growth factor receptor 1 at 10 uM; procedure, shortened: as §2
# [18] = molecular target: Insulin-like growth factor 1 receptor (Homo sapiens) (UniProt P08069); assay: Inhibition of Type 1 insulin like growth factor receptor at 10 uM; procedure, shortened: as §2
# [19] = molecular target: Tyrosine-protein kinase ABL1 (Homo sapiens) (UniProt P00519); assay: Inhibition of c-Abl tyrosine kinase at 10 uM; procedure, shortened: as §2
# [20] = molecular target: T1, Casein kinase II (Homo sapiens)
# [21] = molecular target: RAF proto-oncogene serine/threonine-protein kinase (Homo sapiens) (UniProt P04049); settings: 10 uM
# [22] = molecular target: Vascular endothelial growth factor receptor 3 (Homo sapiens) (UniProt P35916); settings: 10 uM
# Sequence of Vascular endothelial growth factor receptor 3 (Homo sapiens) (P35916 whole entry): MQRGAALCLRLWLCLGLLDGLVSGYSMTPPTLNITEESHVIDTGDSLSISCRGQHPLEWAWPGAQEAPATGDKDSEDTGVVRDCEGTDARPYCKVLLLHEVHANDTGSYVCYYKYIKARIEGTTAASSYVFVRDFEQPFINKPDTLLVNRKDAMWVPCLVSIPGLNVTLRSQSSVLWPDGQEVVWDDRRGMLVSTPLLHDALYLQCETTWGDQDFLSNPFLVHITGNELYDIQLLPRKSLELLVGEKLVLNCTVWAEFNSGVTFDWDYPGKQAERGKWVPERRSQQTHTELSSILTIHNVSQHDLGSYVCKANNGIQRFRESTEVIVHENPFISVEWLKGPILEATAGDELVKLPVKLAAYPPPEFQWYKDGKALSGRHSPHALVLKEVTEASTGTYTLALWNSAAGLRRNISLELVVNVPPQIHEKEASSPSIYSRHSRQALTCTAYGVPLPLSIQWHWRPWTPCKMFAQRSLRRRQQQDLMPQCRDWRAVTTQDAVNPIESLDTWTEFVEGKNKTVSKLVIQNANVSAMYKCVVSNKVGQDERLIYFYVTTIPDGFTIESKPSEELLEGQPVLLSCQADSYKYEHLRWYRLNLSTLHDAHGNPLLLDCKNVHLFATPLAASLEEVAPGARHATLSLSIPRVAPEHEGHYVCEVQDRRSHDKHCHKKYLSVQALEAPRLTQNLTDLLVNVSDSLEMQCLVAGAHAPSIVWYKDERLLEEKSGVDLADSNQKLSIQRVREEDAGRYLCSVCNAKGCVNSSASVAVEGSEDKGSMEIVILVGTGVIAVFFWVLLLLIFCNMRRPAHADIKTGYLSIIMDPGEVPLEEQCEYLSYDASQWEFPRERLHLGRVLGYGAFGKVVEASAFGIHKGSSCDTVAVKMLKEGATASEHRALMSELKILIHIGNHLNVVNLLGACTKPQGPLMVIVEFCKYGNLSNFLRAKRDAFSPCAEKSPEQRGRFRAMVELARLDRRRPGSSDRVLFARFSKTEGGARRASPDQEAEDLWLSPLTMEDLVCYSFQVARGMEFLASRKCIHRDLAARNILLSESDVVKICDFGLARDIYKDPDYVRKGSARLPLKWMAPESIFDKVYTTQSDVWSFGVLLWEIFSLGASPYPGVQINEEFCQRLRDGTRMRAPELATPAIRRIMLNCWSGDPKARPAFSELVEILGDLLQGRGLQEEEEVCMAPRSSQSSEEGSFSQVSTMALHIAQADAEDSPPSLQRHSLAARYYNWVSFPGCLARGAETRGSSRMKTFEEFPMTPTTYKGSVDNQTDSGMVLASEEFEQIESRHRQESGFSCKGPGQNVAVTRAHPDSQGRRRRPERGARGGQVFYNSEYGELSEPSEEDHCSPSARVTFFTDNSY
# Sequence of Cyclin-dependent kinase 1 (Homo sapiens) (P06493 whole entry, looked up): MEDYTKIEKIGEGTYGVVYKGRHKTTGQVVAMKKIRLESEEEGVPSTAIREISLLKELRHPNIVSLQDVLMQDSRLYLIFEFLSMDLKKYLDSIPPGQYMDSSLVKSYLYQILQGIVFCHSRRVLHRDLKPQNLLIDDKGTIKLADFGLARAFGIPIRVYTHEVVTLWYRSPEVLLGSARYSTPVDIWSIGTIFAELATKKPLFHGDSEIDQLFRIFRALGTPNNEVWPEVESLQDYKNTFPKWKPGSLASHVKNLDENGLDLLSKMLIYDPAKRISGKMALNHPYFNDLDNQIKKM
smiles,measurement,setting,value
Cc1c2ccccc2n2c1nc(O)c1ccccc12,inhibition,[1],12%
OCCc1c2ccccc2n2c1nc(O)c1ccccc12,inhibition,[1],48%
O=C(O)Cc1c2ccccc2n2c1[nH]c(=O)c1ccccc12,inhibition,[1],97%
same,inhibition,[2],51%
same,inhibition,[3],23%
same,inhibition,[4],54%
same,inhibition,[5],9%
same,inhibition,[6],11%
same,inhibition,[7],51%
same,inhibition,[8],30%
same,inhibition,[9],12%
same,inhibition,[10],29%
same,inhibition,[11],31%
same,inhibition,[12],40%
same,inhibition,[13],21%
same,inhibition,[14],41%
same,inhibition,[15],0%
same,inhibition,[16],36%
same,inhibition,[17],32%
same,inhibition,[18],44%
same,inhibition,[19],25%
same,IC50,[20],80 nM
same,inhibition,[21],30%
same,inhibition,[22],30%
